Consider 13 compounds from ChEMBL document CHEMBL1147851, “Novel class of arylpiperazines containing N-acylated amino acids: their synthesis, 5-HT1A, 5-HT2A receptor affinity, and in vivo pharmacological evaluation” (Bioorg Med Chem, 2007).

Each structure is given as a SMILES string. Activity calls are given as the source filed them. The calls are words filed in the database; no cut-off is given here.

Experiment [1] concerns the target D(2) dopamine receptor (Rattus norvegicus, UniProt P61169). The experiment is described as follows: Displacement of [3H]spiperone from dopaminergic D2 receptor in rat striatal membrane. It counts as cell membranes, Striatum. The method, boiled down: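 Rat striatal membranes incubated with [3H]spiperone, with 50 nM ketanserin added to block 5-HT2A sites. Nonspecific binding was defined with 5 μM (±)-butaclamol. Incubation 30 min at 37 °C, stopped by vacuum filtration, washed with 50 mM potassium phosphate pH 7.4, counted by liquid scintillation. Estimated Ki (Cheng–Prusoff) came from two concentrations (0.1, 1 μM) in triplicate, three experiments.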
In general terms: In a radioligand displacement assay an active substance lowers the binding of a labelled ligand.

Experiment [2] has as its target T1, 5-hydroxytryptamine receptor 1A (Rattus norvegicus, UniProt P19327).
T1 sequence (P19327 whole entry): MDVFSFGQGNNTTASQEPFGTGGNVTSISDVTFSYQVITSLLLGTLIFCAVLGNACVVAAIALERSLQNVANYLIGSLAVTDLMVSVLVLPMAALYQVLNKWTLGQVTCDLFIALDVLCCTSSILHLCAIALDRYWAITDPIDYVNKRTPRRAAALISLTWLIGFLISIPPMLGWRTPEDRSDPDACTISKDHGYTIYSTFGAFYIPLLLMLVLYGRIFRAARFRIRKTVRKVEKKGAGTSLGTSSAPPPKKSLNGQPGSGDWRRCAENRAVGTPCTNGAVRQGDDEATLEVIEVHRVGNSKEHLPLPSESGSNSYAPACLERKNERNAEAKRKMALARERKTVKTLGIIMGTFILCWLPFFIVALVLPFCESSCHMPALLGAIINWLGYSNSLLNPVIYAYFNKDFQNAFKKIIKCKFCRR
The experiment is described as follows: Displacement of [3H]8-OH-DPAT from serotonin 5HT1A receptor in rat brain hippocampus. It counts as tissue-based. The method, boiled down:
(§1)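 Full competition binding with 8–10 drug concentrations (10^-10–10^-3 M), each in triplicate. Ki was derived from at least three experiments.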

Experiment [3] concerns the target 5-hydroxytryptamine receptor 2A (Rattus norvegicus, UniProt P14842). The experiment is described as follows: Displacement of [3H]ketanserin from serotonin 5HT2A receptor in rat brain cortex. It counts as tissue-based. The method, boiled down: as §1
Experiment [4] deals with Mus musculus. The experiment can be described thus: Anxiolytic-like activity in Swiss Albino mouse at 5 mg/kg by four plate test. It counts as functional. The method, boiled down: (§2)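 Four-plate test in male Albino Swiss mice, dosed ip 30 or 60 min before testing. After 15 s of exploration, each plate-to-plate crossing triggered a 0.5 s, 120 V floor shock, with no new shock for the next 3 s. Punished crossings were counted over 60 s. n = 10 per group; ANOVA with Dunnett's test.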

In experiment [5] the test system is Mus musculus. The experiment can be described thus: Anxiolytic-like activity in Swiss Albino mouse at 2.5 mg/kg by four plate test. In kind it is functional. The method, boiled down: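 Male Albino Swiss mice (24–28 g), each used once, 10 per dose group. Dosing ip at 10 mL/kg, 30 or 60 min before testing depending on agent; tested compounds given as suspensions in 1% aqueous Tween 80. Four-metal-plate floor; 15 s exploration, then each plate-to-plate crossing shocked (120 V, 0.5 s), no new shock for 3 s if still running. Punished crossings counted over 60 s; one-way ANOVA, Dunnett's test.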

In experiment [6] the test system is Mus musculus. The experiment can be described thus: Antidepressant-like activity in Swiss Albino mouse at 5 mg/kg by forced swimming test. It counts as functional. The method, boiled down: (§3)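 Porsolt forced swim in male Albino Swiss mice, agents given ip (1% Tween 80 suspension) 30 min beforehand. Mice were placed in a cylinder 10 cm wide holding 6 cm of water at 23–25 °C for 6 min. Floating immobility was timed over the last 4 min. n = 9-10 per group; ANOVA with Dunnett's test.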

Experiment [7] concerns Mus musculus. The experiment is described as follows: Anxiolytic-like activity in Swiss Albino mouse at 20 mg/kg by four plate test. In kind it is functional. The method in brief: as §2
The target in experiment [8] is T2, 5-hydroxytryptamine receptor 1A (Mus musculus) (UniProt Q64264).
T2 sequence (whole entry): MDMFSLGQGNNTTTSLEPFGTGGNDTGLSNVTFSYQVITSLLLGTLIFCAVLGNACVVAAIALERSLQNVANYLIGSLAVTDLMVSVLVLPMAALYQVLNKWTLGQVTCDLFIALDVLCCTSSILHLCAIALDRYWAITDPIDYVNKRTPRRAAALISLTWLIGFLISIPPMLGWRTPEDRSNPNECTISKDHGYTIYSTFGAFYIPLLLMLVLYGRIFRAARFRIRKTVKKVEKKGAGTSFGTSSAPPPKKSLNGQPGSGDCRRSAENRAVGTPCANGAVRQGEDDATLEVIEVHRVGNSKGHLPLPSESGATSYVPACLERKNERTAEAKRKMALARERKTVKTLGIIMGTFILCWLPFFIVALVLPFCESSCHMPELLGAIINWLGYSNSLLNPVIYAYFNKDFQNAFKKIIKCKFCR
The experiment can be described thus: Activity at 5HT1A receptor in Swiss Albino mouse assessed as decrease in 8-OH-DPAT induced body temperature. In kind it is functional. The following applies: filed as agonist. The method, boiled down: (§4)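 Male Albino Swiss mice. 8-OH-DPAT 5 mg/kg sc induced hypothermia. Test agents were suspended in 1% aqueous Tween 80 and given ip 45 min before 8-OH-DPAT. Rectal temperature was taken 15, 30, 45 and 60 min after 8-OH-DPAT and expressed as change (Δt) from basal temperature. Six to ten animals per dose.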

Experiment [9] concerns Mus musculus. The experiment can be described thus: Anxiolytic-like activity in Swiss Albino mouse at 10 mg/kg by four plate test. In kind it is functional. The method, boiled down:
as §2

Experiment [10] concerns Mus musculus. The experiment can be described thus: Antidepressant-like activity in Swiss Albino mouse at 20 mg/kg by forced swimming test. In kind it is functional. The method, boiled down:
as §3

Experiment [11] has as its system Mus musculus. The experiment is described as follows: Antidepressant-like activity in Swiss Albino mouse at 10 mg/kg by forced swimming test. It counts as functional. The method, boiled down:
as §3

Experiment [12] is filed under the species Mus musculus. The experiment can be described thus: Reduction in spontaneous locomotor activity in Swiss Albino mouse. In kind it is functional, organism-based. The method, boiled down:
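Male Albino Swiss mice dosed ip were placed singly in photoresistor actometers (24 cm diameter, two light beams). Beam crossings were counted over the first 6 min and over a 30-min session. ANOVA with Dunnett's test.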

The species named for experiment [13] is Mus musculus. The experiment is described as follows: Decrease in body temperature in Albino Swiss mouse.
The species entered for experiment [14] is Mus musculus. The experiment can be described thus: Decrease in body temperature in C57BL/6J mouse. It counts as functional, organism-based.
For experiment [15], the species on record is Mus musculus. The experiment is described as follows: Effect on body temperature in Swiss Albino mouse. It counts as functional, organism-based. The method, boiled down:
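Male Albino Swiss mice received the agent alone ip as a suspension in 1% aqueous Tween 80. Rectal body temperature was read at 30, 60, 90 and 120 min after dosing and expressed as Δt from the basal value taken at the start. Six to ten animals per dose.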

Experiment [16] deals with T2, 5-hydroxytryptamine receptor 1A (Mus musculus). The experiment is described as follows: Antagonist activity at 5-HT1A receptor in Swiss Albino mouse assessed as decrease in 8-OH-DPAT induced body temperature. It counts as functional. The method in brief: as §4
The subject of experiment [17] is Mus musculus. The experiment can be described thus: Antidepressant-like activity in C57BL/6J mouse at 5 mg/kg by tail suspension test. In kind it is functional.
In experiment [18] the test system is Mus musculus. The experiment is described as follows: Antidepressant-like activity in C57BL/6J mouse at 10 mg/kg by tail suspension test. It counts as functional. The method in brief:
(§5)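 Tail suspension in male C57BL/6J mice (22–23 g), dosed ip in 1% Tween 80 suspension 30 min before the test. Each mouse hung by adhesive tape about 1 cm from the tail tip, 75 cm above the floor. Total immobility, meaning no limb or body movement except breathing, was scored manually over 6 min. n = 9-10 per group; one-way ANOVA then Dunnett's test.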

In experiment [19] the test system is Mus musculus. The experiment is described as follows: Antidepressant-like activity in Swiss Albino mouse at 2.5 mg/kg by forced swimming test. It counts as functional. The method in brief: as §3
For experiment [20], the system named is Mus musculus. The experiment is described as follows: Antidepressant-like activity in C57BL/6J mouse at 20 mg/kg by tail suspension test. It counts as functional. The method, boiled down: as §5

The Ki is the dissociation constant of the complex between target and ligand, obtained from inhibition or displacement. Read a low Ki as tighter binding.

5-hydroxytryptamine receptor 2A, sequence (P14842 whole entry): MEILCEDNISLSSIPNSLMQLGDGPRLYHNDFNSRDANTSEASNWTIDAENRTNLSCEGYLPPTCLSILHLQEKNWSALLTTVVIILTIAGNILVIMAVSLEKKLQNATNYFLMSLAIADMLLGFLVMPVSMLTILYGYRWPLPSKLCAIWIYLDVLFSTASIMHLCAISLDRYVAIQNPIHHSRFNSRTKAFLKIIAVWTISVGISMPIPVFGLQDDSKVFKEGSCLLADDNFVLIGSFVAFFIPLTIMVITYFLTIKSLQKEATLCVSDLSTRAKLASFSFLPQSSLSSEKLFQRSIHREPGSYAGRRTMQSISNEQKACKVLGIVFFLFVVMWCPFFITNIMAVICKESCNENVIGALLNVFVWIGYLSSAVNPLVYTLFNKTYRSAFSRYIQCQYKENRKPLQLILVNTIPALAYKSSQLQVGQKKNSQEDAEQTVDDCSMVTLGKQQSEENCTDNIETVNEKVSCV
D(2) dopamine receptor, sequence (P61169 whole entry): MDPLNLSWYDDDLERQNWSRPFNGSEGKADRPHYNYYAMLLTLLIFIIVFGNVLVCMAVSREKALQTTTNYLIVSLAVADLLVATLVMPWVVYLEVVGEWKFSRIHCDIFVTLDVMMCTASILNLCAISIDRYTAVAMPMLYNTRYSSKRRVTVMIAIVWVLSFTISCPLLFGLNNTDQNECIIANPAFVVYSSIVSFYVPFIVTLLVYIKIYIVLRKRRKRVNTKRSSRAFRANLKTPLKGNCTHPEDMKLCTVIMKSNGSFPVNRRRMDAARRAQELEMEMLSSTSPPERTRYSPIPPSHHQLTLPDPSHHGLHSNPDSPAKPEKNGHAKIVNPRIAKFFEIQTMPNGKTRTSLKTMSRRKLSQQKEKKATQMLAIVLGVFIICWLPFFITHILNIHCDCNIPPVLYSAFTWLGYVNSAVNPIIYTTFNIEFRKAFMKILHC

As for `O=C1CCC(=O)N1CCCCN1CCN(c2cccc(Cl)c2)CC1`, the Ki in experiment [1] stood at 7800 nM; in experiment [2], 32 nM; in [3] it was 121 nM.

As for `CN1C(=O)CN=C(c2ccccc2)c2cc(Cl)ccc21` [DIAZEPAM], the Activity in [4] was 6.7; in [5], 6.8.

With `COc1ccccc1N1CCN(CCCCN2C(=O)C[C@H](NC(=O)C3CCCC3)C2=O)CC1`, the Activity in [4] is 3.4; in experiment [6], 133.4 s; in experiment [7], 6; in experiment [8] it was “Agonist”; in experiment [9], 5.2; in [10], 103 s. The Activity in experiment [11] was 123.3 s. The Ki in [1] is 905 nM; in [2], 23 nM; in experiment [3], 480 nM. Further, the result in experiment [12] was Active.

For the compound `COc1ccccc1N1CCN(CCCCN2C(=O)C[C@H](NC(=O)CC3CC4CCC3C4)C2=O)CC1` (stereo not given in full), in [13], the outcome was Active. The values for the Ki in experiment [1], in experiment [2] and in experiment [3] were 880 nM, 9 nM and 47 nM, respectively.

With `COc1ccccc1N1CCN(CCCCN2C(=O)C[C@H](NC(=O)C34CC5CC(CC(C5)C3)C4)C2=O)CC1`, the result in experiment [13] was Active. The results for the Ki in experiment [1], in experiment [2] and in experiment [3] were 1780 nM, 4 nM and 173 nM, respectively.

As for `COc1ccccc1N1CCN(CCCCNC(=O)[C@@H]2CCCN2C(=O)C2CCCCC2)CC1`, the outcome in experiment [14] was Active. Moreover, the inhibition constant (Ki) in experiment [1] stood at 3590 nM; in experiment [2], 19 nM; in [3], 990 nM.

Turning to `O=C(N[C@H]1CC(=O)N(CCCCN2CCN(c3cccc(Cl)c3)CC2)C1=O)C1CCCCC1`, the results for the inhibition constant (Ki) in experiment [1], in [2] and in [3] were 2130 nM, 26 nM and 6.51 nM, respectively. In addition, the outcome in experiment [15] was inactive.

Take `O=C1C[C@H](NC(=O)C23CC4CC(CC(C4)C2)C3)C(=O)N1CCCCN1CCN(c2cccc(Cl)c2)CC1`: the Activity in experiment [4] is recorded as 4.6; in [7] it was 5.6; in experiment [9], 5.1. The inhibition constant Ki in [1] was determined as 21200 nM; in experiment [2], 47 nM; in experiment [3], 25 nM. For the same compound, the outcome in experiment [16] was Active.

For `O=C(CC1CC2CCC1C2)N[C@H]1CC(=O)N(CCCCN2CCN(c3cccc(Cl)c3)CC2)C1=O` (stereo not given in full), the results for the inhibition constant Ki in experiment [1], in experiment [2] and in experiment [3] were 776 nM, 21 nM and 4.2 nM, respectively. In addition, the result in [15] was inactive.

Turning to `COc1ccccc1N1CCN(CCCCN2C(=O)C[C@H](NC(=O)C3CCCCC3)C2=O)CC1`, the Activity in experiment [4] is given as 6.6; in [6], 110 s; in [17], 147.9 s; in experiment [18], 129.1 s; in experiment [19], 131.6 s; in experiment [7] it was 7.5. Moreover, the Activity in [5] was 4.7; in [8], “Agonist”; in [9] it was 7; in experiment [10], 128.1 s; in experiment [11], 102 s; in experiment [20], 116.1 s. For the same compound, the Ki in [1] worked out at 2080 nM; in [2] it was 19 nM; in experiment [3], 183 nM. Moreover, the outcome in [12] was inactive.

In the case of `O=C(N[C@H]1CC(=O)N(CCCCN2CCN(c3cccc(Cl)c3)CC2)C1=O)C1CCCC1`, the result in experiment [13] was Active. In addition, the figures for the inhibition constant Ki in experiment [1], in experiment [2] and in [3] were 12400 nM, 28 nM and 47 nM, respectively.

Turning to `COc1ccccc1N1CCN(CCCCN2C(=O)CCC2=O)CC1`, the figures for the inhibition constant Ki in experiment [1] and in experiment [3] were 490 nM and 1510 nM, respectively.

Consider `CN(C)CCCN1c2ccccc2CCc2ccccc21` [IMIPRAMINE], for which the Activity in experiment [17] came to 147.4 s; in [18], 102.5 s; in [10], 107.8 s; in experiment [11], 149.1 s; in experiment [20], 90.2 s.
